Several values for one entry are separate records, joined by “and”; a condition that tells them apart may be missing. Identical values can stand only once.
Legend:
[1] = Plasma protein binding by equilibrium dialysis; format: in vitro ADME, mouse
Outline: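 Equilibrium dialysis. CD-1 mouse plasma (sodium heparin) was spiked at final 2–2000 ng/ml (eight levels), in triplicate, against blank Ringer's solution. Rotated at 37°C for 24 h, then both sides sampled. Fraction unbound = buffer-side concentration / plasma-side total concentration.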

[2] = Plasma pharmacokinetic study, 10 mg/kg SQ, population model; format: in vivo, CD-1 nude mice bearing G3MB; details: for AUC: Model-derived AUCplasma, total plasma
Outline: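 Nine female CD-1 nude mice carrying orthotopic mouse G3MB cells (enrolled at ~1×10^7 photons/sec) got 10 mg/kg SQ in 20% w/v Captisol. Population design: 2–3 samples per mouse up to 24 h, […]. Plasma assayed by LC-MS/MS. Fit with a two-compartment model with first-order absorption and linear elimination (apparent parameters); FOCE with interaction; log-normal inter-individual variability.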

[3] = Cerebral microdialysis, tumor ECF, mice bearing G3MB; format: in vivo, CD-1 nude mice bearing G3MB
Outline: (§1)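 Female CD-1 nude mice, non-tumor-bearing (N=7) or with cortical G3MB implants enrolled at ~1×10^7 photons/sec (N=8). Stereotactic cortical guide cannula; 1 mm probe (38 kDa MWCO) perfused with Ringer's at 0.5 µl/min, 1 h equilibration. Single 10 mg/kg SQ dose. Hourly dialysate to 24 h; plasma at 0.25, 6.5 and 24 h. LC-MS/MS. Unbound ECF = dialysate/probe recovery. Population PK model gave per-mouse AUCs and ECF rate constants.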

[4] = Cerebral microdialysis, brain ECF, non-tumor bearing; format: in vivo, CD-1 nude mice (non-tumor bearing); details: 10 mg/kg SQ
Outline: as §1

[5] = Plasma pharmacokinetic study, 20 mg/kg IV, PK/PD model; format: in vivo, CD-1 nude mice bearing G3MB; details: plasma model re-estimated with 20 mg/kg IV data
Outline: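 Nine female CD-1 nude mice with orthotopic G3MB (~1×10^7 photons/sec) got 20 mg/kg prexasertib mesylate IV in 20% w/v Captisol. Sparse sampling: 2–3 plasma samples per mouse to 24 h, LC-MS/MS.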

[6] = system: pCHK1 S345; experiment: Pharmacodynamic study, immunohistochemistry of G3MB tumor tissue: pCHK1 S345; format: in vivo, mice bearing G3MB
Outline: (§2)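 G3MB-bearing mice (N=21), enrolled at ~1×10^7 photons/sec, were randomized to vehicle or one 20 mg/kg IV bolus. Brains were harvested pre-dose and at 1, 2, 6 and 24 h post-dose and fixed in paraformaldehyde. Immunohistochemistry was done for pCHK1 S345, γ-H2AX and cleaved caspase-3. Scanned slides were quantified as percent positive-staining cells.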

[7] = system: γ-H2AX; experiment: Pharmacodynamic study, immunohistochemistry of G3MB tumor tissue: γ-H2AX; format: in vivo, mice bearing G3MB
Outline: as §2

[8] = system: cleaved caspase-3; format: in vivo, mice bearing G3MB; details: 20 mg/kg IV single dose, at 24 hours post-dose; not statistically significant
Outline: as §2

[9] = adult patients, recommended phase II dosage of 105 mg/m^2; ref Hong et al., 2016; cited from earlier work
[10] = 10 mg/kg SQ, apparent parameter
[11] = 10 mg/kg SQ, ECF model, G3MB mice
[12] = PK/PD model, fixed based upon a sensitivity analysis

Binding to the dialysis membrane of the Equilibrium Dialyzer plate [1]: negligibly bound | fraction unbound at 24 h ([1]; CD-1, mouse, plasma): 0.11 | CL, plasma (central) clearance, estimate (RSE%) [2, 10]: 5.64 (4.3%) l/h/kg | Q, tissue (peripheral) clearance, estimate (RSE%) [2, 10]: 0.58 (13%) l/h/kg | Vc, plasma (central) volume, estimate (RSE%) [2, 10]: 1.81 (18%) l/kg | Vp, tissue (peripheral) volume, estimate (RSE%) [2, 10]: 3.42 (8.0%) l/kg | ka, absorption rate constant, estimate (RSE%) ([2]; 10 mg/kg SQ, plasma population model): 1.07 (12%) h^−1 | half-life ([2]; female, CD-1 nude, mouse, plasma, subcutaneous, 10 mg/kg): 4.5 h | AUC ([2]; female, CD-1 nude, mouse, plasma, subcutaneous, 10 mg/kg, 0−∞ (mean ± SD), 10 mg/kg SQ): 1820 ± 462 ng·h/mL | AUC ([2]; female, CD-1 nude, mouse, plasma, subcutaneous, 10 mg/kg, 0−∞, range, 10 mg/kg SQ): 1460 to 2880 ng·h/mL | kb45, peripheral rate constant, estimate (RSE%) [3, 11]: 0.39 (24%) h^−1 | kb54, peripheral rate constant, estimate (RSE%) [3, 11]: 0.05 (41%) h^−1 | Time of maximum tumor ECF concentrations post-dose ([3]; 10 mg/kg SQ, mice bearing G3MB): 1 h | Unbound AUCECF (mean ± SD) ([3]; 10 mg/kg SQ, tumor ECF, tumor-bearing mice, at 24 hours post-dose): 47.3 ± 17 ng·h/mL | Kp uu ([3]; CD-1 nude, mouse, tumor ECF (microdialysate) / unbound plasma, subcutaneous, 10 mg/kg): 0.17 ± 0.08 | θNTB on CLef, proportional shift for NTB mice, estimate (RSE%) ([4]; ECF model): 2.20 (38%) | θNTB on CLin, proportional shift for NTB mice, estimate (RSE%) ([4]; ECF model): 0.93 (45%) | θNTB on kb45, proportional shift for NTB mice, estimate (RSE%) ([4]; ECF model): 5.90 (77%) | θNTB on kb54, proportional shift for NTB mice, estimate (RSE%) ([4]; ECF model): 17.9 (32%) | Time of maximum brain ECF concentrations post-dose ([4]; NTB mice): 1 h | AUCplasma of unbound prexasertib (mean ± SD) ([4]; NTB mice, at 24 hours post-dose, from total exposure and FU): 271 ± 23 ng·h/mL | Unbound AUCECF (mean ± SD) ([4]; brain ECF, NTB mice, at 24 hours post-dose): 24.8 ± 11.8 ng·h/mL and 24.8 ng·h/mL | CL, plasma clearance, estimate (RSE%) [5]: 6.03 (8.0%) l/h/kg | Q, tissue (peripheral) clearance, estimate (RSE%) [5]: 0.807 (10%) l/h/kg | Vc, plasma volume, estimate (RSE%) [5]: 2.67 (13%) l/kg | Vp, tissue (peripheral) volume, estimate (RSE%) [5]: 3.79 (6.0%) l/kg | ka, absorption rate constant, estimate (RSE%) [5]: 1.16 (10%) h^−1 | EC50 at 20 mg/kg ([6]; Mus musculus, iv, read-out: pCHK1 S345 EC50, prexasertib ECF concentration for 50% stimulation of maximum function of kin, estimate (RSE%), PK/PD model, 20 mg/kg IV, tumor ECF, preliminary): 0.0102 µg/mL | pCHK1 S345 EC50, prexasertib ECF concentration for 50% stimulation of maximum function of kin, estimate (RSE%) ([6]; PK/PD model, 20 mg/kg IV, tumor ECF, preliminary, 20 mg/kg): 10.15 (26.5%) ng/ml
Compound: COc1cccc(OCCCN)c1-c1cc(Nc2cnc(C#N)cn2)n[nH]1 [prexasertib, 5-(5-[2-(3-Aminopropoxy)-6-methoxyphenyl]-1H-pyrazol-3-yl}amino)pyrazine-2-carbonitrile methanesulfonate hydrate]
Time of peak induction of pCHK1 S345 after the dose ([6]; 20 mg/kg IV single dose): 2 hours | Time pCHK1 S345 stayed above baseline after the dose ([6]; 20 mg/kg IV single dose): at least 6 hours | Peak in pCHK1 S345 nuclear staining ([6]; 20 mg/kg IV single dose, at 2 hours): 2.2 fold | pCHK1 S345 Emax, maximum extent of stimulation [6, 12]: 2.0 (-) | Time of peak induction of γ-H2AX after the dose ([7]; 20 mg/kg IV single dose): 2 h | Time γ-H2AX was elevated above baseline ([7]; 20 mg/kg IV single dose): at least 6 hours | pH2Ax Emax, maximum extent of stimulation [7, 12]: 5.0 (-) | Increase of cleaved caspase-3 [8]: 1.4 fold | Plasma exposure AUCplasma, 0−∞ (mean ±SD) [9]: 2410 ± 1229 ng·h/mL
